In ChEMBL document CHEMBL1142496, “Studies on enzyme-cleavable dialkoxymethyl-cyclosaligenyl-2',3'-dideoxy-2',3'-didehydrothymidine monophosphates” (J Med Chem, 2008):

Key:
[1] = system: Human immunodeficiency virus 1; assay: Antiviral activity against HIV1 in human wild type CEM/0 cellss; assay type: functional, organism-based; details: Human immunodeficiency virus 1, CCRF-CEM
In short: (§1)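 Anti-HIV assay in T-lymphocytes: wild-type CEM/0 cells infected with HIV-1 or HIV-2, and thymidine kinase-deficient CEM/TK⁻ cells infected with HIV-2. Cells grown in RPMI-1640 with 10% heat-inactivated fetal calf serum. Read-out is the 50% effective concentration, given as the mean of two to three independent experiments.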

[2] = Cytostatic activity against human wild type CEM/0 cellss; assay type: cell-based, CCRF-CEM; details: wild-type CEM/0 cells
In short: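 Cytostatic activity on T-lymphocyte CEM cultures, reported as the 50% cytostatic concentration.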

[3] = Stability in aqueous 25 mM phosphate buffer at pH 7.6 assessed as hydrolysis half life; assay type: physicochemical
In short: (§2)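 Chemical stability in aqueous 25 mM phosphate buffer at pH 7.3 or 7.6. Triester cleavage followed by HPLC; half-life refers to disappearance of the intact triester.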

[4] = system: Human immunodeficiency virus 2; assay: Antiviral activity against HIV2 in human wild type CEM/0 cellss; assay type: functional, organism-based; details: Human immunodeficiency virus 2, CCRF-CEM; in short: as §1
[5] = Stability in RPMI-1640 medium containing 10% heat inactivated fetal calf serum at pH 7.6 assessed as hydrolysis half life; assay type: physicochemical; details: cattle, RPMI-1640 medium with 10% heat-inactivated fetal calf serum
In short: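 Stability in RPMI-1640 culture medium with 10% fetal calf serum heat-inactivated for 30 min at 56 °C (pH 7.6). Handled like the cell-extract incubations, with medium in place of extract; triester half-life and formyl-product formation followed by HPLC.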

[6] = system: Human immunodeficiency virus 2; assay: Antiviral activity against HIV2 in thymidine kinase deficient human CEM/TK- cellss; assay type: functional, organism-based; details: Human immunodeficiency virus 2, CEM-TK(-); in short: as §1
[7] = Stability in aqueous 25 mM phosphate buffer at pH 7.3 assessed as hydrolysis half life; assay type: physicochemical; in short: as §2
[8] = Stability in human CEM cells extracts at pH 6.9 assessed as hydrolysis half life; assay type: ADME, CCRF-CEM; details: CEM cell extracts
In short: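 Enzymatic stability assay: triesters incubated in CEM cell extracts (pH 6.9) over varied incubation times. Acetic acid was not used to stop the reaction for acid-sensitive compounds. Samples analysed by HPLC to give the half-life of triester cleavage.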

[9] = system: Human immunodeficiency virus; assay: Antiviral activity against HIV; assay type: functional, organism-based; details: Human immunodeficiency virus 1; in short: as §1

Compound | EC50 [1] | CC50 [2] | half-life [3] | EC50 [4] | half-life [5] | EC50 [6] | half-life [7] | half-life [8] | EC50 [9]
Cc1cn([C@H]2C=C[C@@H](CO[P@@]3(=O)OCc4cc(C=O)cc(C(C)(C)C)c4O3)O2)c(=O)[nH]c1=O | 810 nM | 41000 nM | 0.3 h | 1400 nM | 1.6 h | 10000 nM | 1 h |  | 
Cc1cc(C(OC(=O)C(C)C)OC(=O)C(C)C)cc2c1OP(=O)(OC[C@@H]1C=C[C@H](n3cc(C)c(=O)[nH]c3=O)O1)OC2 (stereo not given in full) | 1600 nM | 20000 nM | 1.1 h | 950 nM | 1.6 h | > 10000 nM | 1.3 h | 0.5 h | 
Cc1cn([C@H]2C=C[C@@H](COP3(=O)OCc4cc(C=O)cc(C(C)(C)C)c4O3)O2)c(=O)[nH]c1=O (stereo not given in full) | 390 nM | 33000 nM | 1.1 h | 1000 nM | 1.5 h | 15000 nM | 1 h |  | 
Cc1cn([C@H]2C=C[C@@H](CO[P@]3(=O)OCc4cc(C=O)cc(C(C)(C)C)c4O3)O2)c(=O)[nH]c1=O | 160 nM | 27000 nM | 1.3 h | 690 nM | 1.7 h | 2600 nM | 1.3 h |  | 
Cc1cn([C@H]2C=C[C@@H](COP3(=O)OCc4cc(C(C)(C)C)cc(C=O)c4O3)O2)c(=O)[nH]c1=O (stereo not given in full) | 990 nM | 8800 nM | 0.1 h | 1000 nM | 0.3 h | 5100 nM | 0.25 h |  | 
Cc1cc(C=O)cc2c1OP(=O)(OC[C@@H]1C=C[C@H](n3cc(C)c(=O)[nH]c3=O)O1)OC2 (stereo not given in full) | 450 nM | 82000 nM | 0.35 h | 1270 nM | 0.7 h | 4500 nM |  |  | 
CC(=O)OC(OC(C)=O)c1cc(C(C)(C)C)cc2c1OP(=O)(OC[C@@H]1C=C[C@H](n3cc(C)c(=O)[nH]c3=O)O1)OC2 (stereo not given in full) | 720 nM | 7900 nM | 1.2 h | 1000 nM | 1.9 h | 7300 nM | 3.7 h | < 0.1 h | 
CC(=O)OC(OC(C)=O)c1cc2c(c(C(C)(C)C)c1)OP(=O)(OC[C@@H]1C=C[C@H](n3cc(C)c(=O)[nH]c3=O)O1)OC2 (stereo not given in full) | 650 nM | 19000 nM | 2.6 h | 800 nM | 2.8 h | 780 nM | 7.9 h | 0.15 h | 
Cc1cn([C@H]2C=C[C@@H](COP3(=O)OCc4cc(C(OC(=O)C(C)C)OC(=O)C(C)C)cc(C(C)(C)C)c4O3)O2)c(=O)[nH]c1=O (stereo not given in full) | 530 nM | 20000 nM | 2.7 h | 2000 nM | 5.9 h | 2400 nM | 3.5 h | 1 h | 
CC(=O)OC(OC(C)=O)c1cc2c(c(C(C)(C)C)c1)O[P@](=O)(OC[C@@H]1C=C[C@H](n3cc(C)c(=O)[nH]c3=O)O1)OC2 | 540 nM | 17000 nM | 2.7 h | 750 nM | 2.9 h | 290 nM | 7.9 h | 0.3 h | 
CC(=O)OC(OC(C)=O)c1cc2c(c(C(C)(C)C)c1)O[P@@](=O)(OC[C@@H]1C=C[C@H](n3cc(C)c(=O)[nH]c3=O)O1)OC2 | 1100 nM | 51000 nM | 2.4 h | 840 nM | 2.8 h | 3900 nM | 8.3 h | 0.15 h | 
Cc1cn([C@H]2C=C[C@@H](CO)O2)c(=O)[nH]c1=O [STAVUDINE] | 860 nM | 182000 nM |  | 1900 nM |  | 62000 nM |  |  | 
Cc1cccc2c1OP(=O)(OC[C@@H]1C=C[C@H](n3cc(C)c(=O)[nH]c3=O)O1)OC2 (stereo not given in full) |  |  |  |  |  |  |  |  | 100 nM
CC(=O)OC(OC(C)=O)c1cc(C)c2c(c1)COP(=O)(OC[C@@H]1C=C[C@H](n3cc(C)c(=O)[nH]c3=O)O1)O2 (stereo not given in full) | 500 nM | 44000 nM | 1.9 h | 700 nM | 1.5 h | 6300 nM |  |  | 
Cc1cn([C@H]2C=C[C@@H](COP3(=O)OCc4cc(C(C)(C)C)ccc4O3)O2)c(=O)[nH]c1=O (stereo not given in full) |  |  |  |  |  |  | 7.2 h |  | 
Cc1cn([C@H]2C=C[C@@H](CO[P@]3(=O)OCc4cc(C(OC(=O)C(C)C)OC(=O)C(C)C)cc(C(C)(C)C)c4O3)O2)c(=O)[nH]c1=O | 720 nM | 14000 nM | 2.5 h | 850 nM | 5.7 h | 1400 nM | 3.3 h | 1 h | 
Cc1cn([C@H]2C=C[C@@H](CO[P@@]3(=O)OCc4cc(C(OC(=O)C(C)C)OC(=O)C(C)C)cc(C(C)(C)C)c4O3)O2)c(=O)[nH]c1=O | 890 nM | 40000 nM | 2.9 h | 1900 nM | 4.5 h | 3600 nM | 3.8 h | 0.8 h | 
Cc1cc(C=O)c2c(c1)COP(=O)(OC[C@@H]1C=C[C@H](n3cc(C)c(=O)[nH]c3=O)O1)O2 (stereo not given in full) | 3600 nM | 29000 nM | 0.3 h | 1400 nM | 0.3 h | 29000 nM | 0.25 h |  | 
CC(=O)OC(OC(C)=O)c1cc(C)cc2c1OP(=O)(OC[C@@H]1C=C[C@H](n3cc(C)c(=O)[nH]c3=O)O1)OC2 (stereo not given in full) | 520 nM | 19000 nM | 1.1 h | 1000 nM | 1.5 h | 6500 nM | 3.2 h | 0.25 h | 
